The source of these data is ChEMBL document CHEMBL2163220 (J Med Chem, 2012).

Changes are numbered by the printed parent chain. Active and inactive are the calls of the source. The rule behind the calls is not given here.

What all share (type): functional, cell-based
For assay [1], the system named is T1, Androgen receptor (Homo sapiens), P10275 [H875Y].
T1 sequence (whole entry): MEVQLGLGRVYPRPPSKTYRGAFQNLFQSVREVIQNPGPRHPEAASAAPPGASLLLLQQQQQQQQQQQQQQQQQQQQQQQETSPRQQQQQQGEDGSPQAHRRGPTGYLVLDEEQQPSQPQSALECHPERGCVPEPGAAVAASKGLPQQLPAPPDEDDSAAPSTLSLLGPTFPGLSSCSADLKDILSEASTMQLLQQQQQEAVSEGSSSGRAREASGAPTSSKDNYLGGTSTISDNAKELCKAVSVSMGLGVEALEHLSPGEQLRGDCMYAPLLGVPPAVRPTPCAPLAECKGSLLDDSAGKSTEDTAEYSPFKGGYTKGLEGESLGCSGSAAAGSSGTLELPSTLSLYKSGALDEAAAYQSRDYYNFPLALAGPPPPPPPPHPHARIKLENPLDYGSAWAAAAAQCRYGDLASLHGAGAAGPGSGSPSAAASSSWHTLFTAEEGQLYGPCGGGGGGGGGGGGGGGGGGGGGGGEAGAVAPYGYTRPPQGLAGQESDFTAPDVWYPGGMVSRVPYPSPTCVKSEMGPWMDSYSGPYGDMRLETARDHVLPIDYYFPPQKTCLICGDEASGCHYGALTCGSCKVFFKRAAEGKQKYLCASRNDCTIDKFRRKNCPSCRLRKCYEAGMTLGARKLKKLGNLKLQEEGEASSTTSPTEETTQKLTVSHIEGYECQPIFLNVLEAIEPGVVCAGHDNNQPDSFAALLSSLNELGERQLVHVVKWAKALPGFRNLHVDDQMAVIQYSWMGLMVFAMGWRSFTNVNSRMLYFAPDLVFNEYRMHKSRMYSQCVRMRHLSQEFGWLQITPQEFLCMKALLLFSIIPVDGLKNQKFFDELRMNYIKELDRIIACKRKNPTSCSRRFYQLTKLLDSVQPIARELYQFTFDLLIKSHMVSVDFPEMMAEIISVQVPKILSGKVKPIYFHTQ
In words: Antagonist activity at androgen receptor H874Y mutant expressed in human PC3 cells assessed as reduction in DHT-induced receptor transactivation at 0.1 to 1 uM by luciferase reporter gene assay. As to conditions: PC-3. Summed up:
(§1)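 Full-length wild-type or mutant AR plasmid transiently transfected into PC-3 cells with MMTV-luc and Renilla luciferase reporters. Cells treated with DMSO vehicle or compound at 0.1 and 1 μM, alone or with 0.1 nM DHT. Luciferase read as relative luciferase units. Run in triplicate.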
In general terms: Reporter assays use an easily measured gene product as a stand-in for the process of interest.

For assay [2], the system named is T2, Androgen receptor (Homo sapiens), P10275 [W742C].
T2 sequence (whole entry): T1 sequence (whole entry) with W742C, Y875H
In words: Antagonist activity at androgen receptor W741C mutant expressed in human PC3 cells assessed as reduction in DHT-induced receptor transactivation at 0.1 to 1 uM by luciferase reporter gene assay. The note with it: PC-3. The procedure, abridged:
as §1

Assay [3] concerns LNCaP. The assay is described as follows: Induction of apoptosis in human LNCAP cells assessed as PARP cleavage activation incubated for 24 hrs by Western blotting. The procedure, abridged: (§2)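 LNCaP cells in complete medium were exposed to DMSO or compound at 1, 2.5 and 5 μM for 24 h. Western blot measured AR, maspin, caspase-3 activation and PARP cleavage, with β-actin as loading control.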
In general terms: Immunoblotting shows a protein as a band on a membrane.

The test system of assay [4] is LNCaP. The assay is described as follows: Reduction in androgen receptor protein expression in human LNCAP cells incubated for 24 hrs by Western blotting. Summed up:
as §2

As for `Cc1coc2c1C(=O)C(=O)c1c-2ccc2c1CCCC2(C)C` [TANSHINONE IIA], in assay [1], the result was inactive. The outcome in assay [2] was Active. For the same compound, the Activity entry in assay [3] and in assay [4] was “Dose-dependent effect” each time.
